Experimental data from different studies.
Target: Serine/threonine-protein kinase 24 (STK24, Homo sapiens, UniProt Q9Y6E0)

For `Cc1ccc(Nc2nccc(N(C)c3ccc4c(C)n(C)nc4c3)n2)cc1S(N)(=O)=O`, the inhibition was -24% (enzyme activity; inhibitor; 10 µM).
`COc1cccc2c(NCc3ccccc3)nc(-n3c(N)nc4ccccc43)nc12` has an inhibition of -9.9% (target engagement in cells; inhibitor; chemoproteomics; 20 mM).
The remaining signal of `Nc1ncnc2occ(-c3ccc(NC(=O)Nc4cc(C(F)(F)F)ccc4F)cc3)c12` is reported as 4% (cell-free assay; inhibitor; 20 µM).
The inhibition of `CCN1CCN(Cc2ccc(NC(=O)c3ccc(C)c(Oc4ccnc5[nH]ccc45)c3)cc2C(F)(F)F)CC1` is reported as -10.7% (target engagement in cells; inhibitor; chemoproteomics; A-375; 50 nM).
`C[C@@H]1CN(c2cc(-c3nn(C)c4ccc(OC5(C)CC5)cc34)ncn2)C[C@H](C)O1` has a remaining binding of 79% (cell-free assay; competition with immobilised ligand; 1 µM).
`COc1cc2ncnc(Nc3ccc(Oc4ccccc4)c(C)c3C)c2cc1OC` has an inhibition of 10% (enzyme activity; inhibitor; 1 µM).
For `Oc1cccc(-c2nc(N3CCOCC3)c3oc4ncccc4c3n2)c1`, the remaining signal was 100% (cell-free assay; 0.5 µM).
With `CCOCCn1cc(C(=O)Nc2ccc(-n3nc(-c4cccnc4)cc3C(F)(F)F)cn2)ccc1=O` the remaining binding was 100% (cell-free assay; competition with immobilised ligand; 1 µM).
`O=C(Nc1cnn(-c2csc(C(=O)NC3COC3)c2)c1)Nc1c(F)cccc1Cl` has a remaining activity of 81.6% (enzyme activity; inhibitor; 5 µM).
`CC(C)(C)c1nc2c(s1)c1nc(N)ncc1c1ccc(NS(=O)(=O)c3c(F)cccc3F)c(F)c12` gave a remaining activity of 28% (enzyme activity; inhibitor; radiometric; 1 µM).
For `O=C1NC(=O)c2cc(Nc3ccc(F)cc3)c(Nc3ccc(F)cc3)cc21`, the remaining signal was 93.7% (cell-free assay; 0.5 µM).
The remaining binding of `O=C(N[C@H]1CCCCC/C=C\C2C[C@@]2(C(=O)O)NC(=O)[C@@H]2C[C@@H](Oc3ccncc3)CN2C1=O)OC1CCCC1` (stereo partly drawn) is reported as 81% (binding; competition with immobilised ligand; 1 µM).
For `CC(C)(O)[C@H]1CC[C@H](Nc2ccc3ncc(-c4cccc(C(F)(F)F)c4)n3n2)CC1`, the remaining activity was 96.1% (enzyme activity; inhibitor; 1 µM).
The remaining binding of `COc1ccc2c(c1)O[C@H](c1ccc(OC)c(OC)c1)C[C@@H]2NC(=O)C1(c2ccc3c(c2)OC(F)(F)O3)CC1` is reported as 92% (cell-free assay; competition with immobilised ligand; 1 µM).
`Cn1c2c(c3ccc(Cl)c(Cl)c31)C(C#N)C1(CCOCC1)NC2=O` (stereo not drawn) gave a ΔTm of -0.3 °C (thermal stability; DSF; 10 µM).
With `Cc1cnc(NC2CCOCC2)nc1-n1cnc(C(=O)NC(CN)c2cc(F)cc(Cl)c2)c1` (stereo not drawn) the remaining activity was 32% (enzyme activity; inhibitor; radiometric; 1 µM).
With `O=C(Nc1ccc(Oc2ccc(F)cc2)cc1)N1CCc2ncccc2[C@H]1c1ccc(F)cc1` the remaining binding was 93% (cell-free assay; competition with immobilised ligand; 1 µM).
`Cn1c2c(c3ccc(Cl)c(Cl)c31)C(C#N)C1(CCCC1)NC2=O` (stereo not drawn) gave a ΔTm of 0.8 °C (thermal stability; DSF; 10 µM).
